Shown is part of a subset that was picked to be rich in hits.
GASC1 inh – inhibitors of GASC-1 (KDM4C) histone demethylase, primary screen, biochemical, single concentration HTS. Lysine-specific demethylase 4C (Homo sapiens), Q9H3R0. GST-KDM4C 2-372, H3K9me3 peptide, LANCE TR-FRET. inhibition, % at 12.5 µM. hit rate 0.15% among 96,000. AID 720574, 2013;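 active = mean replicate inhibition above about 25%, with at least 55% of replicates also reaching it, limit read from the data, passing the limit was not always enough; inconclusive = only one of those two conditions met; inactive = neither condition met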
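Material: N-terminal GST-fused human GASC-1 (KDM4C) fragment, residues 2-372. Input: 10 nM enzyme. Incubation: enzyme reaction 30 min, then detection 60 min, both room temperature. Doses: one test concentration per compound. Read-out basis: inhibition from TR-FRET ratio decrease. Detection: LANCE TR-FRET, excitation 340 nm, emissions 618 and 671 nm.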
T cruzi growth-1 – T. cruzi intracellular proliferation inhibitors, primary screen, cell-based, beta-gal Tulahuen parasites, NIH3T3 host, luminescence | T. cruzi beta-gal in NIH3T3, GalScreen luminescence, 90 h | inhibition, % at 8.34 µM | hit rate 5.9% among 77,000 | AID 624255, 2012;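 active = mean inhibition above about 93%, with at least 55% of replicates each passing it, limit read from the data, passing the limit was not always enough; inconclusive = only one of those two conditions holds; inactive = neither condition holds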
IDH1 mut inh – inhibitors of IDH1 R132H reductase, primary screen, biochemical, plate reader, single point. AID 624101, 2012. hit rate 0.18% among 70,000. Isocitrate dehydrogenase [NADP] cytoplasmic (Homo sapiens), O75874. diaphorase/resazurin fluorescence, 60 min. inhibition, % at 10 µM; in the data active = inhibition above about 34%; inconclusive = no clear call, values can overlap the other calls; inactive = below about 11%;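 also: 0% = DMSO and 100% = no enzyme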
Target sequence (O75874 whole entry R132H): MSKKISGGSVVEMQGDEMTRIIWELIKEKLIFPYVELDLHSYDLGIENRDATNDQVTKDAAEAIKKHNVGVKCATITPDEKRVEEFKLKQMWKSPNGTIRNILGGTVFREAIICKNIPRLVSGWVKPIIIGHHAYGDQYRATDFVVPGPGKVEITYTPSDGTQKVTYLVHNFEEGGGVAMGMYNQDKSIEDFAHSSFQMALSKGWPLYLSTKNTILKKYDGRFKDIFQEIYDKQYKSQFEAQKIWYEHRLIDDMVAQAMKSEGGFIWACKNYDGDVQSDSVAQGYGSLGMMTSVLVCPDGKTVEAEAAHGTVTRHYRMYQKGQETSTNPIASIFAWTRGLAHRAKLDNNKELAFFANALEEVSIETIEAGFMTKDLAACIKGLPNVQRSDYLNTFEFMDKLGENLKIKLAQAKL
T cruzi growth-2 – T. cruzi intracellular proliferation inhibitors, confirmation, cell-based, NIH3T3 host, beta-gal parasite, luminescence, cherry-pick; hit rate 72% among 5,600; inhibition, % at 8.35 µM; T. cruzi beta-gal in NIH3T3, GalScreen luminescence, 90 h; shares compounds with T cruzi growth-1;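 active = mean replicate inhibition above about 95% and at least 55% of replicates individually reaching it, limit read from the data; inconclusive = only one of the two criteria is met; inactive = neither criterion is met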
T cruzi growth-3 – inhibitors of intracellular T. cruzi replication, confirmation, NIH3T3 host cells, beta-gal parasites, cherry-pick, set 2; shares compounds with T cruzi growth-1; T. cruzi beta-gal in NIH3T3, GalScreen luminescence, 90 h; inhibition, % at 2.09 µM; hit rate 21% among 5,600; AID 651740, 2012;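 active = mean inhibition above about 95%, with at least 55% of replicates also reaching it, limit read from the data; inconclusive = meets just one of the two conditions; inactive = meets neither condition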;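 also: plate controls were neutral control median for no effect and positive control median for full effect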
3T3 cytotox – cytotoxicity in mouse NIH/3T3 fibroblasts, confirmation, cytotoxicity control for T. cruzi proliferation inhibitor project, cell-based, cherry-pick, single point; AID 651742, 2012; shares compounds with T cruzi growth-1; hit rate 14% among 5,600; cytotoxicity (signal decrease), % at 8.35 µM; NIH/3T3 viability, CellTiter-Glo ATP luminescence, 90 h;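 active = mean signal decrease across replicates above about 35% based on untreated-well scatter, with enough replicates individually passing, limit read from the data; inconclusive = no rule stated though some were filed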;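 also: 0% = median of neutral control wells and 100% = median of positive control wells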
NIH3T3 tox 2 – NIH/3T3 fibroblast cytotoxicity, confirmation, cytotoxicity control, cell-based, cherry-pick, single point, set 2; shares compounds with T cruzi growth-1; NIH/3T3 viability, CellTiter-Glo ATP luminescence, 90 h; inhibition, % at 24.9 µM; hit rate 56% among 5,600; AID 651744, 2012;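 active = mean loss of cell viability signal at or above a set limit, and enough replicates individually reaching it; inconclusive = meets only the mean limit or only the replicate share; inactive = meets neither condition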;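 also: 0% = median of neutral control wells and 100% = median of positive control wells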
* hit, by the source's call; ? = inconclusive; · = no result given.

SMILES | GASC1 inh | T cruzi growth-1 | IDH1 mut inh | T cruzi growth-2 | T cruzi growth-3 | 3T3 cytotox | NIH3T3 tox 2
C[C@@H]1CN([C@H](C)CO)S(=O)(=O)c2ccc(/C=C/c3ccccc3)cc2O[C@H]1CN(C)C(=O)Nc1cccc(F)c1 | -2 | 123* | 0 | 96* | 99* | 73* | 102*
Cc1ccc(-c2nc3ccccc3o2)cc1NC(=O)CN1C(=O)c2ccccc2C1=O | · | · | 0 | · | · | · | ·
COc1ccc(NC(=O)N2CCCCN3[C@H](CO)[C@H](c4ccc(C#Cc5ccccn5)cc4)[C@@H]3C2)cc1 | 1 | 44 | · | · | · | · | ·
CN(C)C(=O)c1ccc(-c2ccc([C@@H]3[C@H](CO)N4CCCCN(Cc5cccnc5)C[C@@H]34)cc2)cc1 | -1 | 83 | · | · | · | · | ·
C[C@@H]1CN([C@H](C)CO)C(=O)c2cc(NS(=O)(=O)c3cn(C)cn3)ccc2O[C@@H](C)CCCCO[C@@H]1CN(C)CC1CCCCC1 | -1 | 0 | · | · | · | · | ·
COc1cccc(-c2cnc3c(c2)C(=O)N([C@@H](C)CO)C[C@H](C)[C@@H](CN(C)Cc2ccccc2)O3)c1 | 1 | 59 | 0 | · | · | · | ·
COC(=O)c1ccccc1NC(=O)COc1ccc2ccccc2c1Br | · | · | -1 | · | · | · | ·
Cc1ccc(C2=NN(C(=O)CCC(=O)O)C(c3ccc(F)cc3)C2)cc1 (stereo unspecified) | · | · | 1 | · | · | · | ·
COc1cccc(C#Cc2cnc3c(c2)C(=O)N([C@H](C)CO)C[C@@H](C)[C@@H](CN(C)C(=O)C2CCCCC2)O3)c1 | -1 | 90 | -1 | · | · | · | ·
CC(C)(O)C#Cc1ccc([C@H]2[C@H]3CN(Cc4ccccc4F)CCCCN3[C@H]2CO)cc1 | 2 | 44 | · | · | · | · | ·
COc1ccc(S(=O)(=O)N2CCCCN3[C@H](CO)[C@H](c4ccc(C#CCC(C)C)cc4)[C@@H]3C2)cc1 | -1 | ? | · | 87 | ? | 41* | 67*
O=C(c1cccc(F)c1)N1CCCCN2[C@H](CO)[C@H](c3ccc(-c4cncnc4)cc3)[C@@H]2C1 | 0 | 75 | · | · | · | · | ·
CC(C)NC(=O)Nc1ccc2c(c1)C(=O)N([C@@H](C)CO)C[C@@H](C)[C@@H](CN(C)S(=O)(=O)c1ccc(Cl)cc1)OCCCC[C@@H](C)O2 | 1 | 108* | 4 | 101* | 41 | -13 | 0
C[C@H](CO)N1C[C@H](C)[C@@H](CN(C)Cc2ccc3c(c2)OCO3)Oc2ccc(NC(=O)C3CC3)cc2CC1=O | 8 | 77 | 5 | · | · | · | ·
COC(=O)c1ccccc1NC(=O)COc1ccc(Br)cc1C(C)(C)C | · | · | 2 | · | · | · | ·
CCCN(C)C[C@H]1Oc2cc(C#Cc3ccccn3)ccc2S(=O)(=O)N([C@@H](C)CO)C[C@H]1C | -1 | -8 | 0 | · | · | · | ·
C[C@H](CO)N1C[C@H](C)[C@H](CN(C)Cc2ccc(Oc3ccccc3)cc2)Oc2c(NC(=O)Nc3cccc4ccccc34)cccc2C1=O | -5 | 98* | -1 | 99* | 109* | 19 | ?
Cc1ccc2c(c1O)C(=O)c1ccc(O[C@@H]3O[C@H](CO[C@@H]4OC[C@@H](O)[C@H](O)[C@H]4O)[C@@H](O)[C@H](O)[C@H]3O)cc1C2=O | · | · | 0 | · | · | · | ·
C[C@@H]1CN([C@@H](C)CO)C(=O)c2cc(NC(=O)Nc3cccc4ccccc34)ccc2O[C@@H](C)CCCCO[C@H]1CN(C)Cc1ccncc1 | -2 | 55 | -3 | · | · | · | ·
COC(=O)CSc1nnc2c3c4c(sc3nc(-c3ccccc3Cl)n12)CCCC4 | · | · | 0 | · | · | · | ·
C[C@H]1CN([C@@H](C)CO)S(=O)(=O)c2ccc(C#CCN(C)C)cc2O[C@@H]1CN(C)Cc1ccccc1F | -1 | 110* | 0 | 107* | 91 | 5 | 105*
C[C@H]1CN([C@@H](C)CO)S(=O)(=O)c2ccc(C3=CCCCC3)cc2O[C@@H]1CN(C)C(=O)Nc1ccc2c(c1)OCO2 | -2 | · | -1 | · | · | · | ·
C[C@H](CO)N1C[C@H](C)[C@@H](CN(C)Cc2ccc(C(=O)O)cc2)OCCCC[C@H](C)Oc2ccc(NC(=O)Nc3cccc4ccccc34)cc2C1=O | 1 | 12 | -10 | · | · | · | ·
C/C=C/c1cnc2c(c1)C(=O)N([C@H](C)CO)C[C@@H](C)[C@H](CN(C)C(=O)Nc1ccccc1F)O2 | -1 | 4 | 0 | · | · | · | ·
